Results as given in ChEMBL document CHEMBL3244382, “Structural requirements for antileukemic activity among the naturally occurring and semisynthetic maytansinoids” (J Med Chem, 1978).
≈ marks a conversion by molar mass, not a printed value. Calls of active or inactive are those of the source.

What was measured:
[1] = system: Mus musculus; assay: Toxicity in PS mouse allografted with mouse P388 cells assessed as change in body weight at 12.5 ug/kg relative to control; format: organism-based; settings: in vivo, 0.0125 mg/kg
How it was run: (§1)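 P388 (PS) leukemia in mice, 6 mice per dose group. Weight change is the difference in grams between treated and control animals. Survivors are recorded on toxicity day, normally 4 days after the first injection.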

[2] = system: Mus musculus; assay: Toxicity in PS mouse allografted with mouse P388 cells assessed as survival at 3.1 ug/kg after 4 days; format: organism-based; settings: in vivo, 0.0031 mg/kg, 96 h
How it was run: (§2)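 PS (P388) leukemic mice, six started per dose group. Toxicity scored as survivors on the toxicity day over the number of mice started. The toxicity day is normally 4 days after the first injection.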

[3] = system: Mus musculus; assay: Toxicity in PS mouse allografted with mouse P388 cells assessed as change in body weight at 400 ug/kg relative to control; format: organism-based; settings: in vivo, 0.4 mg/kg; how it was run: as §1
[4] = system: Mus musculus; assay: Toxicity in PS mouse allografted with mouse P388 cells assessed as survival at 25 ug/kg after 4 days; format: organism-based; settings: in vivo, 0.025 mg/kg, 96 h; how it was run: as §2
[5] = system: P388; assay: Antitumor activity against mouse P388 cells allografted in PS mouse assessed as median survival time at 3.1 ug/kg relative to control; format: functional
How it was run: (§3)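 P388 leukemia (PS) in mice, six mice started per dose group. Read-out is T/C: median survival time of the treated group divided by that of the untreated control group, expressed as a percent. The NIH protocol counts a compound as active when T/C > 125%.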

[6] = system: KB; assay: Cytotoxicity against human KB cells; format: functional; settings: read-out: ED50 (the source's name)
[7] = system: P388; assay: Antitumor activity against mouse P388 cells allografted in PS mouse assessed as median survival time at 6.2 ug/kg relative to control; format: functional; how it was run: as §3
[8] = system: P388; assay: Antitumor activity against mouse P388 cells allografted in PS mouse assessed as median survival time at 50 ug/kg relative to control; format: functional; how it was run: as §3
[9] = system: Mus musculus; assay: Toxicity in PS mouse allografted with mouse P388 cells assessed as survival at 100 ug/kg after 4 days; format: organism-based; settings: in vivo, 0.1 mg/kg, 96 h; how it was run: as §2
[10] = system: P388; assay: Antitumor activity against mouse P388 cells allografted in PS mouse assessed as median survival time at 100 ug/kg relative to control; format: functional; how it was run: as §3
[11] = system: Mus musculus; assay: Toxicity in PS mouse allografted with mouse P388 cells assessed as change in body weight at 1.6 ug/kg relative to control; format: organism-based; settings: in vivo, 0.0016 mg/kg; how it was run: as §1
[12] = system: Mus musculus; assay: Toxicity in PS mouse allografted with mouse P388 cells assessed as change in body weight at 25 ug/kg relative to control; format: organism-based; settings: in vivo, 0.025 mg/kg; how it was run: as §1
[13] = system: Mus musculus; assay: Toxicity in PS mouse allografted with mouse P388 cells assessed as survival at 1.6 ug/kg after 4 days; format: organism-based; settings: in vivo, 0.0016 mg/kg, 96 h; how it was run: as §2
[14] = system: Mus musculus; assay: Toxicity in PS mouse allografted with mouse P388 cells assessed as change in body weight at 50 ug/kg relative to control; format: organism-based; settings: in vivo, 0.05 mg/kg; how it was run: as §1
[15] = system: Mus musculus; assay: Toxicity in PS mouse allografted with mouse P388 cells assessed as survival at 6.2 ug/kg after 4 days; format: organism-based; settings: in vivo, 0.0062 mg/kg, 96 h; how it was run: as §2
[16] = system: Mus musculus; assay: Toxicity in PS mouse allografted with mouse P388 cells assessed as change in body weight at 3.1 ug/kg relative to control; format: organism-based; settings: in vivo, 0.0031 mg/kg; how it was run: as §1
[17] = target: Tubulin (Homo sapiens) (UniProt P68371+Q9H4B7+P0DPH7+P68366+Q13509+Q71U36+P04350+Q3ZCM7+P07437+P68363+Q9BQE3+Q6PEY2+Q13885+Q9BVA1+Q9BUF5); assay: Inhibition of brain tubulin polymerization (unknown origin) at 37 degC by spectrophotometry
[18] = system: P388; assay: Antitumor activity against mouse P388 cells allografted in PS mouse assessed as median survival time at 400 ug/kg relative to control; format: functional; how it was run: as §3
[19] = system: Mus musculus; assay: Toxicity in PS mouse allografted with mouse P388 cells assessed as change in body weight at 100 ug/kg relative to control; format: organism-based; settings: in vivo, 0.1 mg/kg; how it was run: as §1
[20] = system: Mus musculus; assay: Toxicity in PS mouse allografted with mouse P388 cells assessed as change in body weight at 200 ug/kg relative to control; format: organism-based; settings: in vivo, 0.2 mg/kg; how it was run: as §1
[21] = system: Mus musculus; assay: Toxicity in PS mouse allografted with mouse P388 cells assessed as survival at 12.5 ug/kg after 4 days; format: organism-based; settings: in vivo, 0.0125 mg/kg, 96 h; how it was run: as §2
[22] = system: Paracentrotus lividus; assay: Antimitotic activity against sea urchin eggs assessed as drug level causing inhibition of mitosis; format: functional; settings: Egg
[23] = system: P388; assay: Antitumor activity against mouse P388 cells allografted in PS mouse assessed as median survival time at 12.5 ug/kg relative to control; format: functional; how it was run: as §3
[24] = system: P388; assay: Antitumor activity against mouse P388 cells allografted in PS mouse assessed as median survival time at 25 ug/kg relative to control; format: functional; how it was run: as §3
[25] = system: Mus musculus; assay: Toxicity in PS mouse allografted with mouse P388 cells assessed as survival at 400 ug/kg after 4 days; format: organism-based; settings: in vivo, 0.4 mg/kg, 96 h; how it was run: as §2
[26] = system: Mus musculus; assay: Toxicity in PS mouse allografted with mouse P388 cells assessed as change in body weight at 6.2 ug/kg relative to control; format: organism-based; settings: in vivo, 0.0062 mg/kg; how it was run: as §1
[27] = system: Mus musculus; assay: Toxicity in PS mouse allografted with mouse P388 cells assessed as survival at 50 ug/kg after 4 days; format: organism-based; settings: in vivo, 0.05 mg/kg, 96 h; how it was run: as §2
[28] = system: P388; assay: Antitumor activity against mouse P388 cells allografted in PS mouse assessed as median survival time at 200 ug/kg relative to control; format: functional; how it was run: as §3
[29] = system: Mus musculus; assay: Toxicity in PS mouse allografted with mouse P388 cells assessed as survival at 200 ug/kg after 4 days; format: organism-based; settings: in vivo, 0.2 mg/kg, 96 h; how it was run: as §2
[30] = system: P388; assay: Antitumor activity against mouse P388 cells allografted in PS mouse assessed as median survival time at 1.6 ug/kg relative to control; format: functional; how it was run: as §3
[31] = system: Mus musculus; assay: Toxicity in PS mouse allografted with mouse P388 cells assessed as change in body weight at 0.2 ug/kg relative to control; format: organism-based; settings: in vivo, 0.0002 mg/kg
How it was run: (§4)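 PS (P388 leukemia) mice, six per dose group. Toxicity read as the difference in grams between the weights of treated and control animals.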

[32] = system: P388; assay: Antitumor activity against mouse P388 cells allografted in PS mouse assessed as median survival time at 0.2 ug/kg relative to control; format: functional; how it was run: as §3
[33] = system: P388; assay: Antitumor activity against mouse P388 cells allografted in PS mouse assessed as median survival time at 0.4 ug/kg relative to control; format: functional; how it was run: as §3
[34] = system: Mus musculus; assay: Toxicity in PS mouse allografted with mouse P388 cells assessed as survival at 0.2 ug/kg after 4 days; format: organism-based; settings: in vivo, 0.0002 mg/kg, 96 h; how it was run: as §2
[35] = system: Mus musculus; assay: Toxicity in PS mouse allografted with mouse P388 cells assessed as survival at 0.8 ug/kg after 4 days; format: organism-based; settings: in vivo, 0.0008 mg/kg, 96 h; how it was run: as §2
[36] = system: Mus musculus; assay: Toxicity in PS mouse allografted with mouse P388 cells assessed as change in body weight at 0.8 ug/kg relative to control; format: organism-based; settings: in vivo, 0.0008 mg/kg; how it was run: as §4
[37] = system: P388; assay: Antitumor activity against mouse P388 cells allografted in PS mouse assessed as median survival time at 0.8 ug/kg relative to control; format: functional; how it was run: as §3
[38] = system: Mus musculus; assay: Toxicity in PS mouse allografted with mouse P388 cells assessed as survival at 0.4 ug/kg after 4 days; format: organism-based; settings: in vivo, 0.0004 mg/kg, 96 h; how it was run: as §2
[39] = system: Mus musculus; assay: Toxicity in PS mouse allografted with mouse P388 cells assessed as change in body weight at 0.4 ug/kg relative to control; format: organism-based; settings: in vivo, 0.0004 mg/kg; how it was run: as §4

Compound | Activity [1] | Activity [2] | Activity [4] | T/C [5] | EC50 [6] | T/C [7] | T/C [8] | Activity [9] | T/C [10] | Activity [12] | Activity [14] | Activity [15] | Activity [16] | inhibition [17] | Activity [19] | Activity [21] | Activity [22] | T/C [23] | T/C [24] | Activity [26] | further results
COc1cc2cc(c1Cl)N(C)C(=O)C[C@H](OC(=O)[C@H](C)N(C)C(=O)C(C)C)[C@]1(C)O[C@H]1[C@H](C)[C@@H]1C[C@@](OC)(NC(=O)O1)[C@H](OC)/C=C/C=C(\C)C2 | -2.1 g | Non-toxic | Non-toxic | 99% | 0.00016 µg/mL (≈ 0.000218 µM) | 100% | 99% | Non-toxic | 99% | -0.5 g | -2 g | Non-toxic | -1.1 g | Active | -1 g | Non-toxic | 1 ×10⁻⁸ mol/L | 99% | 96% | -0.6 g | Activity [3]: -3 g; Activity [11]: -1.8 g; Activity [13]: Non-toxic; T/C [18]: 136%; Activity [20]: -0.9 g; Activity [25]: Non-toxic; Activity [27]: Non-toxic; T/C [28]: 100%; Activity [29]: Non-toxic; T/C [30]: 101%
COc1cc2cc(c1Cl)N(C)C(=O)CC(O)C1(C)OC1C(C)C1CC(O)(NC(=O)O1)C(OC)/C=C/C=C(\C)C2 (stereo not given) [MAYTANSINOL] | 1.5 g | Non-toxic | Non-toxic | 102% | 0.19 µg/mL (≈ 0.336 µM) | 102% | 112% | Non-toxic | 105% | 0.5 g | -0.4 g | Non-toxic | 0.9 g | Active | 1.2 g | Non-toxic | 1 ×10⁻⁵ mol/L | 102% | 94% | 0.5 g | Activity [3]: -2.6 g; T/C [18]: 102%; Activity [20]: -1.8 g; Activity [25]: Non-toxic; Activity [27]: Non-toxic; T/C [28]: 112%; Activity [29]: Non-toxic
COc1cc2cc(c1Cl)NC(=O)/C=C/[C@]1(C)O[C@H]1[C@H](C)[C@@H]1C[C@@](O)(NC(=O)O1)[C@H](OC)/C=C/C=C(\C)C2 | -0.5 g | Non-toxic | Non-toxic | 115% | 0.019 µg/mL (≈ 0.0356 µM) | 115% | 110% | Non-toxic | 95% | -0.5 g | -0.3 g | Non-toxic | -0.2 g | Active | 1.2 g | Non-toxic | 1 µM | 110% | 110% | 0.4 g | Activity [31]: 1 g; T/C [32]: 100%; Activity [11]: 0 g; T/C [33]: 100%; Activity [13]: Non-toxic; Activity [34]: Non-toxic; Activity [27]: Non-toxic; Activity [35]: Non-toxic; Activity [36]: -0.1 g; T/C [37]: 90%; Activity [38]: Non-toxic; Activity [39]: 0.1 g; T/C [30]: 100%
